Efa HMGR inh – E. faecalis class II HMG-CoA reductase inhibition | inhibition, % at 10 µM | purified E. faecalis HMGR, NADPH absorbance 340 nm kinetic | 190,000 compounds, 0.41% hits | AID 1066;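 active = inhibition above a set limit, the median over all tested compounds plus 3 SD, cut at about 9.5% in these data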;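 also: enzyme runs in reverse so mevalonate oxidation gives rising NADPH absorbance; 0% = complete reaction with DMSO and 100% = background rate lacking mevalonate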
Measles CPE – protection of cells from measles virus. Measles virus-infected cells, CPE protection, absorbance. protection (pct of control), % at 4 µM. 140,000 compounds, 1.5% hits; in the data active = protection mostly above about 24%, no sharp cut-off; inactive = mostly below about 26%
Yeast life ext – extends the lifespan of yeast | S. cerevisiae growth with nicotinamide, OD615; deaD strain in restrictive glucose medium | AID 775 | 130,000 compounds, 0.68% hits | inhibition of the nicotinamide effect, % at 10 µM;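 active = inhibition above a set limit, placed 3 SD over the median of all compounds, cut at about 26% in these data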;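 also: 0% = nicotinamide-treated wells and 100% = cells grown without nicotinamide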
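Buffer or medium: CSMM-D glucose medium, restrictive; test system: modified budding yeast, DeaD strain; compound: single dose 10 µM compound, 0.25% DMSO; schedule: culture preincubation 4 h, compound exposure 48 h, both 30 °C; detection: optical density (absorbance) at 615 nm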
Arbovirus anti – blocks arbovirus infection; arbovirus infection cell-based antiviral screen; inhibition, % at 10 µM; 200,000 compounds, 0.37% hits; in the data active = inhibition above about 30%
BB579 growth dn – yeast BB579 growth reduction in restrictive medium. S. cerevisiae BB579 growth, OD615, 48 h. inhibition, % at 10 µM. 140,000 compounds, 0.51% hits. AID 804;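 active = inhibition above a set limit, 3 SD over the mean compound inhibition, cut at about 44% in these data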
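test system = yeast BB579 (DeaD) | buffer or medium = restrictive CSMM-D medium | doses = single compound dose of 10 µM, 0.25% DMSO final | times = 4 h preincubation and 48 h exposure at 30 °C | technique = culture absorbance at 615 nm | benchmarks = amphotericin B 10 µg/mL, positive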
Rad51 HR inh – blocks human Rad51 in homologous recombination; Q06609; hRad51 DNA strand exchange, fluorescence dequenching; inhibition, % at 10 µM; 200,000 compounds, 0.085% hits;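 active = inhibition above 40% at the single screening dose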;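 also: 0% = DMSO control wells and 100% = blanks with heterologous ssDNA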
Target sequence (Q06609 whole entry, looked up): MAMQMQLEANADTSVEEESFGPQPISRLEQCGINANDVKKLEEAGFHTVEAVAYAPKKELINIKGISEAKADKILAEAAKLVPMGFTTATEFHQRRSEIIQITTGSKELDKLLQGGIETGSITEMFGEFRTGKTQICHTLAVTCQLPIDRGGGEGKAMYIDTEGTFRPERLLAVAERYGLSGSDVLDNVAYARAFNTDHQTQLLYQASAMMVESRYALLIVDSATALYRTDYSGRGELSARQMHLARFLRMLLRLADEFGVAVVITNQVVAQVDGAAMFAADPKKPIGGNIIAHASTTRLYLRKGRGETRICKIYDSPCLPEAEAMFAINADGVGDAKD
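material = hRad51 filaments on single-stranded DNA | timing = filaments 15 min 37 °C, then compound 30 min | signal = FRET fluorescence dequenching, excitation 485 nm, emission 520 nm | benchmarks = control wells and blank wells on each plate | evaluation = percent inhibition relative to plate controls and blanks | compound = 10 µM final, single point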
Active calls of the source: *. Only some compounds are listed: those with a hit (about 2.4% of all), similar ones and a draw of the others.

CCCCNC(=O)CSc1nc2ccccc2c(=O)n1CCNC(C)=O was read as Efa HMGR inh -2, Measles CPE 3, Yeast life ext -9, Arbovirus anti 0, BB579 growth dn -40 and Rad51 HR inh -10.
For O=C(Nc1nnc(SCc2ccccc2Cl)s1)C1COc2ccccc2O1 (configuration not stated) the results were Measles CPE 19, Yeast life ext -8, Arbovirus anti 41*, BB579 growth dn -52 and Rad51 HR inh -3.
For CN(C)/C=C(/C(=O)c1ccc(Cl)cc1)S(=O)(=O)c1ccc(Cl)cc1 the results were Efa HMGR inh 12*, Measles CPE 2, Yeast life ext -9, Arbovirus anti 7 and BB579 growth dn -31.
For CN(C)CCOC(=O)c1ccc2[nH]c3c(c2c1)CSCC3 the results were Rad51 HR inh 1.
Screening O=C(CN1CCC(n2nnc3cc(F)ccc32)CC1)N1CCCc2ccccc21 returned Efa HMGR inh -5, Measles CPE 12, Yeast life ext -8, Arbovirus anti -15, BB579 growth dn -74 and Rad51 HR inh -4.
CCn1c(=O)c(C(=O)Nn2c(C)nc3ccccc3c2=O)c(O)c2ccccc21 was read as Efa HMGR inh 1, Measles CPE 12, Yeast life ext -23, Arbovirus anti 11, BB579 growth dn 99* and Rad51 HR inh -15.
For CCOC(=O)c1nn(-c2ccc(F)cc2)c(C)c1C(C)=O the results were Efa HMGR inh -4, Measles CPE 46*, Yeast life ext -4, Arbovirus anti -4, BB579 growth dn -58 and Rad51 HR inh 0.
For CC(C)(C)C(=O)O/N=C1/C(=O)N(c2ccccc2)c2ccccc21 the results were Efa HMGR inh 5, Measles CPE 1, Yeast life ext -15, Arbovirus anti 11, BB579 growth dn 67* and Rad51 HR inh 3.
Screening O=C(N/N=C/c1cccc(F)c1)c1c(O)c2c([nH]c1=O)CCCC2 returned Efa HMGR inh -9, Measles CPE 16, Yeast life ext 2, Arbovirus anti -2, BB579 growth dn -18 and Rad51 HR inh 4.
For O=C(/C=C/c1cccc(Cl)c1)c1nc2ccccc2[nH]1 the results were Efa HMGR inh 1, Measles CPE 58*, Yeast life ext -16, Arbovirus anti -25, BB579 growth dn -42 and Rad51 HR inh 4.
For Cc1nnc(SCc2ccccc2)n(N)c1=O the results were Efa HMGR inh -3, Measles CPE 6, Yeast life ext -2, Arbovirus anti -11, BB579 growth dn 9 and Rad51 HR inh 5.
Screening Cc1cc(-c2nc(C)c(C(=O)NN)s2)no1 returned Rad51 HR inh 14.
CC(=O)Nc1ccc(SCC(=O)c2cc(C)n(C)c2C)cc1 was read as Efa HMGR inh -4, Measles CPE 46*, Yeast life ext -15, Arbovirus anti 17, BB579 growth dn -11 and Rad51 HR inh -9.
For O=C(Nc1ccc(S(=O)(=O)Nc2nccs2)cc1)c1ccc(S(=O)(=O)N2CCOCC2)cc1 the results were Efa HMGR inh -2, Measles CPE 67*, Yeast life ext -4, Arbovirus anti 2, BB579 growth dn -33 and Rad51 HR inh 5.
Screening Fc1cccc2sc(Nc3nnc(-c4ccccc4)o3)nc12 returned Efa HMGR inh -10, Measles CPE 4, Yeast life ext 60*, Arbovirus anti -1, BB579 growth dn -41 and Rad51 HR inh 6.
`CCCCOc1ccc(/C=C/C(=O)Nc2ccc([N+](=O)[O-])cc2C)cc1` gave Efa HMGR inh -4, Measles CPE 10, Yeast life ext 5, Arbovirus anti 18, BB579 growth dn -7 and Rad51 HR inh 5.
Screening CCOCCCNC(=O)Cn1cnc2sc(C)c(S(=O)(=O)N3CCN(c4ncccn4)CC3)c2c1=O returned Efa HMGR inh 8, Arbovirus anti 3 and Rad51 HR inh 9.
COc1ccc(Nc2cc(C)nc(N)n2)cc1 was read as Rad51 HR inh -1.
CCc1nnc(NC(=O)CSc2nc3cc(OC)ccc3cc2C)s1 was read as Efa HMGR inh 2, Arbovirus anti -6 and Rad51 HR inh -40.
Screening Cc1cccc(NC(=O)CSc2nc3nc4c(cc3c(=O)n2-c2ccccc2)CCCC4)c1 returned Efa HMGR inh -7, Measles CPE 15, Yeast life ext 1, Arbovirus anti -11, BB579 growth dn -32 and Rad51 HR inh 2.
Screening CC(=O)Nc1ccc(S(=O)(=O)Nc2cccc(-c3ccc4nncn4n3)c2)cc1 returned Efa HMGR inh 11*, Arbovirus anti 2 and Rad51 HR inh 3.
For COCCCNC(=O)c1c(N)n(-c2cccc(S(N)(=O)=O)c2)c2nc3ccccc3nc12 the results were Efa HMGR inh -10, Measles CPE 42*, Yeast life ext -15, Arbovirus anti -4, BB579 growth dn -24 and Rad51 HR inh -11.
For CCOC(=O)C(=O)NNc1ccc(C)cc1 the results were Efa HMGR inh -4, Measles CPE 2, Yeast life ext -1, Arbovirus anti -32, BB579 growth dn -13 and Rad51 HR inh 1.
Screening Cc1ccc(CNC(=O)CSc2nc3c(sc4ccccc43)c(=O)n2CCCN2CCCC2)cc1 returned Efa HMGR inh -2, Arbovirus anti -24 and Rad51 HR inh 43*.
Screening O=C(O)c1ccc2nc(-c3ccccc3)sc2c1 returned Efa HMGR inh -3, Measles CPE 17, Yeast life ext -8, Arbovirus anti -3 and BB579 growth dn 47*.
`Cc1cc(C)c(S(=O)(=O)c2ccccc2)c(OC(=O)c2ccc(Cl)cc2Cl)n1` gave Efa HMGR inh -8, Measles CPE 21, Yeast life ext 52*, Arbovirus anti 5 and BB579 growth dn -52.
For O=C(CSc1ccc(C(F)(F)F)cc1[N+](=O)[O-])Nc1ccccc1 the results were Efa HMGR inh 0, Measles CPE 14, Yeast life ext 0, Arbovirus anti 5, BB579 growth dn -40 and Rad51 HR inh -1.
For CN(C)CCNCCCOc1ccccc1-c1ccccc1 the results were Efa HMGR inh 3, Arbovirus anti -25 and Rad51 HR inh 4.
For CC(=O)OC[C@H]1O[C@@H](O/N=C/C[C@@H]2C=C[C@H](OC(C)=O)[C@@H](COC(C)=O)O2)[C@H](OC(C)=O)[C@@H](OC(C)=O)[C@@H]1OC(C)=O the results were Efa HMGR inh -2, Measles CPE 5, Yeast life ext -1, Arbovirus anti 3 and BB579 growth dn -15.
NC(N)=NC(N)=Nc1cccc(Cl)c1 was read as Rad51 HR inh 5.
`CN1CCc2nc(NC(=O)COc3ccc(C#N)cc3)sc2C1` gave Efa HMGR inh -3, Arbovirus anti 4 and Rad51 HR inh 5.

High-throughput results (PubChem BioAssay)
